ChEMBL document CHEMBL1147082 (Proc Natl Acad Sci U S A, 2007)
Active and inactive are the calls of the source. The rule behind the calls is not given here.

What was measured:
Mus musculus [1] = test: Toxicity in Swiss-Webster mouse assessed as decrease in bone formation at 3 mg/kg after 28 days; format: organism-based; set-up: dose 3 mg/kg; settings: in vivo, 672 h
Summary of the method: (§1)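 Male Swiss–Webster mice, three months old, singly housed on standard chow, dosed orally for 28 days (vehicle; 3, 10, 30 mg/kg). Alizarin red 30 mg/kg s.c. at baseline DXA and calcein 15 mg/kg s.c. at final DXA for labeling. Tibial cortical histomorphometry under epifluorescence. Periosteal BFR = double-labeled surface × MAR/periosteal perimeter.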

Mus musculus [2] = test: Toxicity in Swiss-Webster mouse assessed as decrease in bone formation at 10 mg/kg after 28 days; format: organism-based; set-up: dose 10 mg/kg; settings: in vivo, 672 h; summary of the method: as §1
Mus musculus [3] = test: Toxicity in Swiss-Webster mouse assessed as decrease in bone formation at 30 mg/kg after 28 days; format: organism-based; set-up: dose 30 mg/kg; settings: in vivo, 672 h; summary of the method: as §1
[4] = target: T1, Glucocorticoid receptor (Rattus norvegicus) (UniProt P06536); test: Activity at endogenous glucocorticoid receptor in rat H42E liver cells assessed as increase in transcriptional activation of phosphoenol pyruvate carboxykinase at 0.01 uM after 24 hrs by RT-PCR; format: cell-based
T1 sequence (whole entry): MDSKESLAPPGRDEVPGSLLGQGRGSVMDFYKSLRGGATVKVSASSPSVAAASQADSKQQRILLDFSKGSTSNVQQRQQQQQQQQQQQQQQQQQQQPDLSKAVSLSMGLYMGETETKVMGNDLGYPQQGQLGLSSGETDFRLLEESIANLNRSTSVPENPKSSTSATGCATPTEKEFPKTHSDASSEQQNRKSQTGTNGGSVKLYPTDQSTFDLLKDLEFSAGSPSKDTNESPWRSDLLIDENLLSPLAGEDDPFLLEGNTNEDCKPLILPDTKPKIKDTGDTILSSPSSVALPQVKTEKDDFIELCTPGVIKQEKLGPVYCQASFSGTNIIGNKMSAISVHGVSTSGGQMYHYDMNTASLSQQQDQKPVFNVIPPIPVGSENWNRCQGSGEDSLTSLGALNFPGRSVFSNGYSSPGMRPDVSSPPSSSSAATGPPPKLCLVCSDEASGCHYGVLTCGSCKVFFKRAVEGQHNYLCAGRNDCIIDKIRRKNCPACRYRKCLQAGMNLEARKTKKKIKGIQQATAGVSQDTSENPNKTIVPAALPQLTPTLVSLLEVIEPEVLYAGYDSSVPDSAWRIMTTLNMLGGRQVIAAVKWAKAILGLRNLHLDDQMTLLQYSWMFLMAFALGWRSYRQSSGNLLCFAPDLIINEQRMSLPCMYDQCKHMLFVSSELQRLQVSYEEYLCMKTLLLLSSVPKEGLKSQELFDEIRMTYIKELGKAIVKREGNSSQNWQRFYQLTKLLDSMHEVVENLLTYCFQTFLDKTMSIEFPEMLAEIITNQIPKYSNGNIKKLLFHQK
Summary of the method: (§2)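 H4IIE rat liver cells (endogenous GR) kept in 10% FBS, seeded overnight at 3.5 × 10^5 cells/well, then given vehicle or compound in 10% dextran/charcoal-treated FBS for 24 h. RNA extracted, first-strand cDNA made, real-time PCR run (40 cycles). Target signal divided by 36B4 control gene. Triplicate biological samples and triplicate assays per dose; one-way ANOVA with Dunnett's method.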

[5] = target: T1, Glucocorticoid receptor (Rattus norvegicus); test: Activity at endogenous glucocorticoid receptor in rat H42E liver cells assessed as increase in transcriptional activation of pyruvate dehydrogenase kinase at 0.1 uM after 24 hrs by RT-PCR; format: cell-based; summary of the method: as §2
Mus musculus [6] = test: Inhibition of collagen-induced arthritis in DBA/1 mouse at less than 3 mg/kg, po after 15 days; format: functional, organism-based; set-up: dose 3 mg/kg
Summary of the method: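 Female DBA/1 mice, 6–8 weeks old, acclimatized 10 days. Bovine type II collagen (stored at 4 mg/ml in 0.01 M acetic acid) with complete Freund's adjuvant given intradermally at tail base on days 1 and 7. Daily oral gavage days 17–31 (15 days). Limbs scored 0–4 for clinical arthritis signs; 10 mice/group. One-way ANOVA with Fisher's LSD, P < 0.05.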

Mus musculus [7] = test: Toxicity in Swiss-Webster mouse assessed as increase in body fat at 10 mg/kg after 28 days; format: organism-based; set-up: dose 10 mg/kg; settings: in vivo, 672 h
Summary of the method: (§3)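 Male Swiss–Webster mice, three months old, singly housed, 12-h light cycle, chow ad libitum. Oral treatment for 28 days with vehicle or 3, 10, 30 mg/kg. Percentage body fat measured by DEXA, compared against vehicle controls.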

Mus musculus [8] = test: Toxicity in Swiss-Webster mouse assessed as increase in body fat at 30 mg/kg after 28 days; format: organism-based; set-up: dose 30 mg/kg; settings: in vivo, 672 h; summary of the method: as §3
[9] = target: T2, Glucocorticoid receptor (Homo sapiens) (UniProt P04150); settings: CV-1
T2 sequence (whole entry): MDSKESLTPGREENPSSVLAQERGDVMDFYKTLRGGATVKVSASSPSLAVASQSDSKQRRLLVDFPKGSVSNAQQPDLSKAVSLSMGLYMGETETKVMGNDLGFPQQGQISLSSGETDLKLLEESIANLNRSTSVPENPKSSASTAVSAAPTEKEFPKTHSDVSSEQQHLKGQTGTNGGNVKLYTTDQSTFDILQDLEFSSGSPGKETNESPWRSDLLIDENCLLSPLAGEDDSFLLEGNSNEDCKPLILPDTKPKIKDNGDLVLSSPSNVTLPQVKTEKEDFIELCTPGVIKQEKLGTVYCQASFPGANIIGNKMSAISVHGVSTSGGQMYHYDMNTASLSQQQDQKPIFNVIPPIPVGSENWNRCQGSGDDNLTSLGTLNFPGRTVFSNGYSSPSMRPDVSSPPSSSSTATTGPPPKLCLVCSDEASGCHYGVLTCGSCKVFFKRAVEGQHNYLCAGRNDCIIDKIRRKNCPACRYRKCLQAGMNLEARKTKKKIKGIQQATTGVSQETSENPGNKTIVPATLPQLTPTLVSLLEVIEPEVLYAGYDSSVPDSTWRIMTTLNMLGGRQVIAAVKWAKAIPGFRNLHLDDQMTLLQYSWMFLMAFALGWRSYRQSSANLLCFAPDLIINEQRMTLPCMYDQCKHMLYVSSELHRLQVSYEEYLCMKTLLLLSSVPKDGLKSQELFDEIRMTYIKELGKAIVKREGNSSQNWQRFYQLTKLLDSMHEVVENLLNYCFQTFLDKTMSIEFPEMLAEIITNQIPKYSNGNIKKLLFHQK

Mus musculus [10] = species on record: Mus musculus; test: Toxicity in Swiss-Webster mouse assessed as increase in body fat after 28 days relative to control; format: organism-based; settings: in vivo, 672 h; summary of the method: as §3
Progesterone receptor = target: T3, Progesterone receptor (Homo sapiens, UniProt P06401); test: Binding affinity to human recombinant progesterone-A receptor expressed in SF9 cells
T3 sequence (P06401 whole entry): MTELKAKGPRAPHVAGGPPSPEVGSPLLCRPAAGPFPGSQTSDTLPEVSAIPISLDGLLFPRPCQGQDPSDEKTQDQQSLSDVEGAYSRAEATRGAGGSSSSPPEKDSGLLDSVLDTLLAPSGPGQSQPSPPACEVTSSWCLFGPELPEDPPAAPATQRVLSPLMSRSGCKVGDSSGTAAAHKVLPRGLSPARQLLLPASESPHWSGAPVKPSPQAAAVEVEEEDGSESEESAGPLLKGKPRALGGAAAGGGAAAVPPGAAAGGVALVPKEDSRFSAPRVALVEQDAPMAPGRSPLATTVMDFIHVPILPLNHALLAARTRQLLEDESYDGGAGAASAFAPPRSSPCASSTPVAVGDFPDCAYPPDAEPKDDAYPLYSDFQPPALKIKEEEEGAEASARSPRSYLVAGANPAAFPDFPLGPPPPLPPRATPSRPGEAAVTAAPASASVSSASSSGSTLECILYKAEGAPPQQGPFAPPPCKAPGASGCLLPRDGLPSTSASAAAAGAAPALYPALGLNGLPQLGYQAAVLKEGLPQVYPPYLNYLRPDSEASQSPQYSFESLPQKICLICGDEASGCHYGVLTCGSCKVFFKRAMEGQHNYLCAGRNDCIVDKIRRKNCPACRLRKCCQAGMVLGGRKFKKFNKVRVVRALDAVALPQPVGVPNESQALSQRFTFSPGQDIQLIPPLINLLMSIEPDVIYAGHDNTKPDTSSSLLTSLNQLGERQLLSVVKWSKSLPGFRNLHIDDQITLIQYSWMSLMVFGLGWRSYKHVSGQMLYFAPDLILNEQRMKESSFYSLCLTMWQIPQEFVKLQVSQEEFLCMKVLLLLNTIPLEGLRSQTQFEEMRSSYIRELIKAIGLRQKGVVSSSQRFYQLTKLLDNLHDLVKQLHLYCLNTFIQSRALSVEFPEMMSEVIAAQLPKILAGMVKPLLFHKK
Summary of the method: (§4)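 Receptor source: extracts of SF-9 insect cells infected with recombinant baculovirus expressing the indicated receptor. Affinity was measured in a labeled-hormone binding assay.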

Androgen receptor = target: T4, Androgen receptor (Homo sapiens, UniProt P10275); test: Binding affinity to human recombinant androgen receptor expressed in SF9 cells; summary of the method: as §4
T4 sequence (P10275 whole entry): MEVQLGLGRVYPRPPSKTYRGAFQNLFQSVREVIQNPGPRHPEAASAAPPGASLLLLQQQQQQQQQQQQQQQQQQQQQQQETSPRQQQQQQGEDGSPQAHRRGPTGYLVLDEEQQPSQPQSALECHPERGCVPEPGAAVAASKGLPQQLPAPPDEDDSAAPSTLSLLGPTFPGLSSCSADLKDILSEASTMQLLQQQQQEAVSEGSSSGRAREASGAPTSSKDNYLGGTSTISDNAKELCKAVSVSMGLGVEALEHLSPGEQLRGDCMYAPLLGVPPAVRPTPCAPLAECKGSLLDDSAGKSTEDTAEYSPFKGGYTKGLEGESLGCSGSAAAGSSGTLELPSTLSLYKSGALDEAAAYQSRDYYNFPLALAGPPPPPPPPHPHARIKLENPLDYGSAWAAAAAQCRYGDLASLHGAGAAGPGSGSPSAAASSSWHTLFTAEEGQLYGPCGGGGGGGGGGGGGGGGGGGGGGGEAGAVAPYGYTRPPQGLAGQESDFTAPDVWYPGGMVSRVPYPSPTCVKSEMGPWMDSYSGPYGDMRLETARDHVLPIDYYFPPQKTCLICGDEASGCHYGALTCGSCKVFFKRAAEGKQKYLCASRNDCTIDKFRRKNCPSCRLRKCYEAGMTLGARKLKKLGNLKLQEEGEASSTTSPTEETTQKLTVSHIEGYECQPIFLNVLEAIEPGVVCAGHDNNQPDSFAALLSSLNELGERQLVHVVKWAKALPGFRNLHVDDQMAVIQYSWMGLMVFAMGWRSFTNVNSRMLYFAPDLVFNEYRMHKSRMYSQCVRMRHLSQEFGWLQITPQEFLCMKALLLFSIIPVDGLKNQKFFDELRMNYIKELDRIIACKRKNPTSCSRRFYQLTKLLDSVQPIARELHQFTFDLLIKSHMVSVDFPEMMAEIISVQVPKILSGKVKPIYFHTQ

Structure (SMILES) | Activity (Mus musculus [1]) | Activity (Mus musculus [2]) | Activity (Mus musculus [3]) | Activity [4] | Activity [5] | Activity (Mus musculus [6]) | Activity (Mus musculus [7]) | Activity (Mus musculus [8]) | ED50 [9] | Activity (Mus musculus [10]) | Ki (Progesterone receptor) | Ki (Androgen receptor)
C[C@]12C=CC(=O)C=C1CC[C@@H]1[C@@H]2[C@@H](O)C[C@@]2(C)[C@H]1CC[C@]2(O)C(=O)CO [PREDNISOLONE] | Toxic | Toxic | Toxic | Active | Active | Active | Toxic | Toxic | 4 nM | – | – | –
COc1c(O)ccc2c1-c1ccc3c(c1/C(=C/c1cccc(C)c1F)O2)C(C)=CC(C)(C)N3 | – | – | Toxic | – | – | Active | – | – | – | Toxic | 866 nM | 910 nM
C[C@@H]1C[C@H]2[C@@H]3CCC4=CC(=O)C=C[C@]4(C)[C@@]3(F)[C@@H](O)C[C@]2(C)[C@@]1(O)C(=O)CO | – | – | – | – | – | – | – | – | 0.1 nM | – | – | –
